Data: ChEMBL document CHEMBL1153877, “Lowering of 5-nitroimidazole's mutagenicity: towards optimal antiparasitic pharmacophore” (Eur J Med Chem, 2009)

Columns and labels:
THP-1 = experiment: Cytotoxicity against human THP1 cells after 72 hrs by propidium iodide-based flow cytometry; format: cell-based; conditions: THP-1, 72 h
In short: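 THP1 monocytes kept in RPMI with 10% foetal calf serum, 25 mM HEPES, 25 mM NaHCO₃ and 1% L-glutamine/penicillin-streptomycin at 37 °C, 6% CO₂. Cells at 10⁵ cells/mL exposed for 72 h to various concentrations from DMSO stocks. Drug-free and 0.5% DMSO final controls run alongside. Living cells counted by propidium iodide flow cytometry.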

Salmonella typhimurium [1] = experiment: Induction of mutagenicity in Salmonella Typhimurium YG1042 assessed as number of revertant per nmol after 48 hrs; format: toxicity, organism-based; conditions: salmonella enterica subsp. enterica serovar typhimurium
In short: (§1)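 YG1042, a TA100 derivative, grown overnight in Nutrient Broth No. 2 with ampicillin and kanamycin. Bacteria preincubated 60 min at 37 °C with shaking with compound in DMSO and 0.1 mL PBS (0.15 M, pH 7.4). Top agar containing histidine/biotin added, then plated on Vogel-Bonner agar. Revertants counted after 48 h. Four doses in triplicate plates; solvent control in quadruplicate. Mutagenic power given as revertants per amount of compound.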

Trichomonas vaginalis = experiment: Antitrichomonas activity against Trichomonas vaginalis TVR87 after 48 hrs by trypan blue staining; format: functional, organism-based; conditions: TVR87, 48 h
In short: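 T. vaginalis TVR87 trophozoites grown in TM 161 medium with 10% heat-inactivated horse serum, used one day after subculture in log phase. Assay at 5 × 10³ trophozoites/mL, triplicate cultures, incubated anaerobically at 37 °C for 48 h with a range of compound concentrations from DMSO stocks. DMSO 0.1% final served as negative control. Viable cells counted by trypan blue.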

[2] = Specificity index, ratio of IC50 for human THP1 cells to IC50 for Trichomonas vaginalis TVR87; parameters: species or system THP-1
In short: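 Specificity index = IC50 against THP1 cells (72 h, propidium iodide flow cytometry) divided by IC50 against T. vaginalis (48 h, trypan blue).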

Salmonella typhimurium [3] = experiment: Induction of mutagenicity in Salmonella Typhimurium YG1042 assessed as number of revertant per ug after 48 hrs; format: toxicity, organism-based; conditions: salmonella enterica subsp. enterica serovar typhimurium; in short: as §1
Salmonella typhimurium [4] = experiment: Induction of mutagenicity in Salmonella Typhimurium TA100 assessed as number of revertant per nmol after 48 hrs relative to metranidazole; format: toxicity, organism-based; conditions: salmonella enterica subsp. enterica serovar typhimurium
Salmonella typhimurium [5] = experiment: Ratio of number of revertant per nmol of drug for Salmonella Typhimurium YG1042 to number of revertant per nmol of drug for Salmonella Typhimurium TA100; format: toxicity, organism-based; conditions: salmonella enterica subsp. enterica serovar typhimurium
Salmonella typhimurium [6] = experiment: Induction of mutagenicity in Salmonella Typhimurium TA100 assessed as number of revertant per ug after 48 hrs; format: toxicity, organism-based; conditions: salmonella enterica subsp. enterica serovar typhimurium
In short: (§2)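 TA100 grown overnight in Nutrient Broth No. 2 with ampicillin. Bacteria preincubated 60 min at 37 °C with shaking with compound in DMSO and 0.1 mL PBS (0.15 M, pH 7.4). Top agar containing histidine/biotin added, then plated on Vogel-Bonner agar. Revertants counted after 48 h. Four consecutive doses in triplicate plates; solvent control in quadruplicate. Mutagenic power given as revertants per amount of compound.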

Salmonella typhimurium [7] = experiment: Induction of mutagenicity in Salmonella Typhimurium YG1042 assessed as number of revertant per nmol after 48 hrs relative to metranidazole; format: toxicity, organism-based; conditions: salmonella enterica subsp. enterica serovar typhimurium
Salmonella typhimurium [8] = experiment: Induction of mutagenicity in Salmonella Typhimurium TA100 assessed as number of revertant per nmol after 48 hrs; format: toxicity, organism-based; conditions: salmonella enterica subsp. enterica serovar typhimurium; in short: as §2

In the case of `Cc1nc(CS(=O)(=O)c2ccc(Br)cc2)c([N+](=O)[O-])n1CCO`, the IC50 (THP-1) is reported as 124 µM, the Activity (Salmonella typhimurium [1]) is reported as 3.73 and the IC50 (Trichomonas vaginalis) is reported as 1.64 µM. The “Ratio IC50” value [2] was 75, the Activity (Salmonella typhimurium [3]) was 9.123 and the Activity (Salmonella typhimurium [4]) was 0.13. For the same compound, the Ratio (Salmonella typhimurium [5]) was 3.4, the Activity (Salmonella typhimurium [6]) was 2.73 and the Activity (Salmonella typhimurium [7]) was 0.04. For the same compound, the Activity (Salmonella typhimurium [8]) was 1.1.

For `Cc1nc(CS(=O)(=O)c2ccc(F)cc2)c([N+](=O)[O-])n1CCO`, the IC50 (THP-1) was > 728 µM, the Activity (Salmonella typhimurium [1]) was 3.46 and the IC50 (Trichomonas vaginalis) was 1.75 µM. For the same compound, the “Ratio IC50” value [2] was >416, the Activity (Salmonella typhimurium [3]) was 10.09 and the Activity (Salmonella typhimurium [4]) was 0.08. It also gave a Ratio (Salmonella typhimurium [5]) of 5.3, an Activity (Salmonella typhimurium [6]) of 1.91 and an Activity (Salmonella typhimurium [7]) of 0.04. It also gave an Activity (Salmonella typhimurium [8]) of 0.66.

For `Cc1nc(CS(=O)(=O)c2ccc(F)cc2)c([N+](=O)[O-])n1C`, the IC50 (THP-1) was > 797 µM, the Activity (Salmonella typhimurium [1]) was 7.6 and the IC50 (Trichomonas vaginalis) was 2.55 µM. For the same compound, the “Ratio IC50” value [2] was >312, the Activity (Salmonella typhimurium [3]) was 24.26 and the Activity (Salmonella typhimurium [4]) was 0.18. For the same compound, the Ratio (Salmonella typhimurium [5]) was 5.1, the Activity (Salmonella typhimurium [6]) was 4.72 and the Activity (Salmonella typhimurium [7]) was 0.09. It also gave an Activity (Salmonella typhimurium [8]) of 1.48.

With `Cc1ccc(S(=O)(=O)Cc2ncn(C)c2[N+](=O)[O-])cc1` the IC50 (THP-1) was > 846 µM, the Activity (Salmonella typhimurium [1]) was 54.74 and the IC50 (Trichomonas vaginalis) was 0.155 µM. For the same compound, the “Ratio IC50” value [2] was >5458, the Activity (Salmonella typhimurium [3]) was 185.37 and the Activity (Salmonella typhimurium [4]) was 2.46. The Ratio (Salmonella typhimurium [5]) was 2.7, the Activity (Salmonella typhimurium [6]) was 69.71 and the Activity (Salmonella typhimurium [7]) was 0.65. It also gave an Activity (Salmonella typhimurium [8]) of 20.59.

With `Cn1cnc(CS(=O)(=O)c2ccccc2)c1[N+](=O)[O-]` the IC50 (THP-1) was > 888 µM, the Activity (Salmonella typhimurium [1]) was 49.69 and the IC50 (Trichomonas vaginalis) was 0.199 µM. The “Ratio IC50” value [2] was >4460, the Activity (Salmonella typhimurium [3]) was 176.64 and the Activity (Salmonella typhimurium [4]) was 1.71. It also gave a Ratio (Salmonella typhimurium [5]) of 3.5, an Activity (Salmonella typhimurium [6]) of 50.91 and an Activity (Salmonella typhimurium [7]) of 0.59. The Activity (Salmonella typhimurium [8]) was 14.32.

`Cc1ccc(S(=O)(=O)Cc2nc(C)n(C)c2[N+](=O)[O-])cc1` showed an IC50 (THP-1) of 242 µM, an Activity (Salmonella typhimurium [1]) of 17 and an IC50 (Trichomonas vaginalis) of 0.355 µM. For the same compound, the “Ratio IC50” value [2] was 684, the Activity (Salmonella typhimurium [3]) was 54.97 and the Activity (Salmonella typhimurium [4]) was 0.56. For the same compound, the Ratio (Salmonella typhimurium [5]) was 3.7, the Activity (Salmonella typhimurium [6]) was 15.03 and the Activity (Salmonella typhimurium [7]) was 0.2. The Activity (Salmonella typhimurium [8]) was 4.65.

With `Cc1nc(CS(=O)(=O)c2ccc(F)cc2)c([N+](=O)[O-])n1CC(C)O` (stereo not drawn) the IC50 (THP-1) was > 699 µM, the IC50 (Trichomonas vaginalis) was 2.38 µM and the “Ratio IC50” value [2] was >293.

Compound `Cc1nc(CS(=O)(=O)c2ccccc2)c([N+](=O)[O-])n1CC(C)O` (stereo not drawn) has an IC50 (THP-1) of 418 µM, an Activity (Salmonella typhimurium [1]) of 3.65 and an IC50 (Trichomonas vaginalis) of 0.615 µM. For the same compound, the “Ratio IC50” value [2] was 679, the Activity (Salmonella typhimurium [3]) was 10.76 and the Activity (Salmonella typhimurium [4]) was 0.1. For the same compound, the Ratio (Salmonella typhimurium [5]) was 4.2, the Activity (Salmonella typhimurium [6]) was 2.58 and the Activity (Salmonella typhimurium [7]) was 0.04. It also gave an Activity (Salmonella typhimurium [8]) of 0.88.

With `Cc1nc(CS(=O)(=O)c2ccc(Br)cc2)c([N+](=O)[O-])n1CC(C)O` (stereo not drawn) the IC50 (THP-1) was 126 µM, the Activity (Salmonella typhimurium [1]) was 1.29 and the IC50 (Trichomonas vaginalis) was 0.418 µM. For the same compound, the “Ratio IC50” value [2] was 301, the Activity (Salmonella typhimurium [3]) was 3.08 and the Activity (Salmonella typhimurium [4]) was 0.17. The Ratio (Salmonella typhimurium [5]) was 0.9, the Activity (Salmonella typhimurium [6]) was 3.36 and the Activity (Salmonella typhimurium [7]) was 0.02. The Activity (Salmonella typhimurium [8]) was 1.41.

With `Cc1ccc(S(=O)(=O)Cc2nc(C)n(CC(C)O)c2[N+](=O)[O-])cc1` (stereo not drawn) the IC50 (THP-1) was > 707 µM, the Activity (Salmonella typhimurium [1]) was 2.39 and the IC50 (Trichomonas vaginalis) was 0.124 µM. For the same compound, the “Ratio IC50” value [2] was >5701, the Activity (Salmonella typhimurium [3]) was 6.76 and the Activity (Salmonella typhimurium [4]) was 0.09. The Ratio (Salmonella typhimurium [5]) was 3.3, the Activity (Salmonella typhimurium [6]) was 2.07 and the Activity (Salmonella typhimurium [7]) was 0.03. For the same compound, the Activity (Salmonella typhimurium [8]) was 0.73.

`Cc1ccc(S(=O)(=O)Cc2nc(C)n(CCO)c2[N+](=O)[O-])cc1` showed an IC50 (THP-1) of 59 µM, an Activity (Salmonella typhimurium [1]) of 2.08 and an IC50 (Trichomonas vaginalis) of 0.067 µM. The “Ratio IC50” value [2] was 880, the Activity (Salmonella typhimurium [3]) was 6.14 and the Activity (Salmonella typhimurium [4]) was 0.19. The Ratio (Salmonella typhimurium [5]) was 1.3, the Activity (Salmonella typhimurium [6]) was 4.62 and the Activity (Salmonella typhimurium [7]) was 0.02. The Activity (Salmonella typhimurium [8]) was 1.57.

With `Cc1nc(CS(=O)(=O)c2ccccc2)c([N+](=O)[O-])n1CCO` the IC50 (THP-1) was > 768 µM, the Activity (Salmonella typhimurium [1]) was 2.72 and the IC50 (Trichomonas vaginalis) was 1.54 µM. The “Ratio IC50” value [2] was >500, the Activity (Salmonella typhimurium [3]) was 8.36 and the Activity (Salmonella typhimurium [4]) was 0.07. The Ratio (Salmonella typhimurium [5]) was 4.9, the Activity (Salmonella typhimurium [6]) was 1.72 and the Activity (Salmonella typhimurium [7]) was 0.03. For the same compound, the Activity (Salmonella typhimurium [8]) was 0.56.
